Laboratory results taken from ChEMBL document CHEMBL1126100, “Anticancer activity in murine and human tumor cell lines of bis(platinum) complexes incorporating straight-chain aliphatic diamine linker groups” (J Med Chem, 1992).

Assays:
Type in all cases: functional, cell-based
L1210 = test: In vitro growth inhibition by the compound was determined in cisplatin-sensitive murine L1210S cell lines; settings: Mus musculus
Outline: (§1)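 Growth inhibition of murine leukemia lines (cisplatin-resistant variants and cisplatin-sensitive L1210S, P388S) followed a published procedure, read out as ID50. Values are mean ± SEM of 3 to 17 separate experiments, or averages of at least two experiments. Each experiment's value was the mean of duplicates.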

L1210 (DDP5) = test: In vitro growth inhibition by the compound was determined in cisplatin-resistant murine L1210DDP5 cell lines; settings: Mus musculus; outline: as §1
P388/S = test: In vitro growth inhibition by the compound was determined in cisplatin-sensitive murine P388S cell lines; settings: Mus musculus; outline: as §1
L1210 (DACH) = test: In vitro growth inhibition by the compound was determined in cisplatin-resistant murine L1210DACH cell lines; settings: Mus musculus; outline: as §1
P388PtR4 = test: In vitro growth inhibition by the compound was determined in cisplatin-resistant murine P388PtR4 cell lines; settings: Mus musculus; outline: as §1
L1210 (PtR4) = test: In vitro growth inhibition by the compound was determined in cisplatin-resistant murine L1210PtR4 cell lines; settings: Mus musculus; outline: as §1
NCI-H23 = test: In vitro growth inhibition by the compound was determined in human H23 tumor cell lines
Outline: (§2)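 ID50 (µM) for growth inhibition of human tumor lines: HCT-8 colon adenocarcinoma and the H23, AH125 and H520 non-small cell lung carcinomas. Reported as mean ± SEM of at least four experiments, or as the average of at least two separate experiments.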

HCT-8 = test: In vitro growth inhibition by the compound was determined in human HCT-8 tumor cell lines; outline: as §2
NCI-H520 = test: In vitro growth inhibition by the compound was determined in human H520 tumor cell lines; outline: as §2
AH125 cell line = test: In vitro growth inhibition by the compound was determined in human AH125 tumor cell lines; outline: as §2

Row | Substance | ID50 (L1210) [nM] | ID50 (L1210 (DDP5)) [nM] | ID50 (P388/S) [nM] | ID50 (L1210 (DACH)) [nM] | ID50 (P388PtR4) [nM] | ID50 (L1210 (PtR4)) [nM] | ID50 (NCI-H23) [nM] | ID50 (HCT-8) [nM] | ID50 (NCI-H520) [nM] | ID50 (AH125 cell line) [nM]
1 | 0-Hexyl-1,3-diamine-platinum 2,2-dichloride | 210 | 380 | 210 | 9500 | 2260 | 190 | – | – | – | –
2 | CI-973 | 1400 | 8600 | 220 | 3600 | 3700 | 5400 | 3900 | 4200 | 3900 | –
3 | CISPLATIN | 920 | 16100 | 700 | 2100 | 23300 | 19100 | 310 | 1300 | 470 | 700
4 | mu-(1,5-pentanediamine-N,N')bis-(aminedioato(2-)-O,O'platimum (II)) | 3830 | 17200 | 2060 | 9490 | 16000 | 13000 | 1480 | 4420 | 1830 | 3680
5 | mu-(1,7-Heptanediamine-N,N')bis-(cis-aminedichloroplatimum (II)) | 220 | 1230 | 140 | 500 | 910 | 730 | 30 | 100 | – | 120
6 | mu-(1,7-nanodiamine-N,N')bis-(cis-aminedichloroplatimum (II)) | 290 | 2800 | 210 | 1600 | 3200 | 2200 | 56 | 190 | 140 | 260
